Source: PMC10520980 (European journal of medicinal chemistry, 2022)
Like-named read-outs stand apart in the source and are kept apart here.

Legend:
[1] = tested on: NTMT1 and NTMT2; settings: cited from earlier work
[2] = biological target: T1, NTMT1 (Homo sapiens, UniProt Q9BV86); settings: read-out: cellular IC50; HT29; cited from earlier work
T1 sequence (Q9BV86 1-223): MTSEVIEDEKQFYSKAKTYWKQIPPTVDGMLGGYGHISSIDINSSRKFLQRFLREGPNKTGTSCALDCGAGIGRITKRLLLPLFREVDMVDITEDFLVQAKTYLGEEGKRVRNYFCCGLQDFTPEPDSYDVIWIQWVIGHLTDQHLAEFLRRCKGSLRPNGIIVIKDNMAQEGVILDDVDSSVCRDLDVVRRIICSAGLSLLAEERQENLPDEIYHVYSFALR

[3] = biological target: T1, NTMT1; settings: read-out: cellular IC50; HCT116; cited from earlier work
[4] = tested on: HT29; experiment: Cytotoxicity, WST-8 assay, HT29; assay type: cell-based, human; settings: HT29, up to 64 μM, 24 h
How it was run: (§1)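 Cells were seeded at 5×10^3 per well and cultured 24 h. They were then exposed to a range of test compound concentrations or DMSO vehicle. A solution of 5 mM WST-8 plus 0.2 mM 1-methoxyphenazinium salt in 150 mM NaCl was added, followed by 3 h at 37 °C in 5% CO₂. Absorbance was read at 490 nm. Triplicates.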

[5] = biological target: T1, NTMT1; experiment: Degradation of NTMT1 in HT29; assay type: cell-based; settings: for DC50: read-out: DC50, NTMT1 degradation, HT29, 24 h, Western blot
How it was run: (§2)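 Cells were seeded at 8×10^4 per well, grown 24 h, then treated with graded concentrations for 24 h or at 50 μM over a time course, with DMSO control. Lysis was in Tris pH 8.0/NaCl/NP-40/Triton buffer, followed by BCA. 20 μg protein was run on 10% SDS-PAGE with PVDF transfer. Membranes were probed with rabbit anti-NTMT1 and anti-β-actin overnight at 4 °C, then chemiluminescence. Densitometry was normalised to DMSO, and DC50 was derived from these values. Triplicates.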

[6] = tested on: ntmt1 KO HCT116 cells; experiment: Cell proliferation assay; assay type: cell-based, human; settings: ntmt1 KO HCT116, various concentrations, 72 h
[7] = tested on: eGFP; experiment: Control with plasmid expressing only eGFP in HCT116; assay type: cell-based, human; settings: HCT116, 100 μM, 24 h
[8] = biological target: NTMT1-eGFP fusion protein (Homo sapiens, UniProt Q9BV86); experiment: NTMT1 degradation visualized by fluorescence; assay type: cell-based; settings: HCT116, 100 μM, 24 h
How it was run: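 HCT116 cells were seeded at 1.5×10^5 per well. After 12 h they were transfected with pEGFP-n1-NTMT1 or empty pEGFP-n1 using Lipofectamine 3000 in reduced-serum medium with 20% FBS, for 8 h. Cells recovered 24 h in complete medium, then received 100 μM degrader or DMSO for 24 h. The GFP fusion was imaged on an inverted fluorescence microscope.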

[9] = tested on: HCT116; experiment: Cytotoxicity, WST-8 assay, HCT116; assay type: cell-based, human; settings: HCT116, up to 64 μM, 24 h
How it was run: as §1

[10] = biological target: NTMT2 (Homo sapiens, UniProt Q5VVY1); experiment: Selectivity: NTMT2 protein level in HCT116 and HT29; assay type: cell-based; settings: 24 h
How it was run: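 HCT116 and HT29 cells were treated with a range of degrader concentrations for 24 h. Lysates were resolved by SDS-PAGE, and NTMT1, NTMT2 and β-actin band regions were cut from the same membrane. These were probed with rabbit anti-NTMT1, anti-NTMT2 and anti-actin, then goat anti-rabbit secondary and chemiluminescence. Triplicates.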

[11] = biological target: T1, NTMT1; experiment: Degradation of NTMT1 in HCT116; assay type: cell-based; settings: for DC50: read-out: DC50, NTMT1 degradation, HCT116, 24 h, Western blot; for fold less potent than degrader 1 (DC50): HCT116
How it was run: as §2

[12] = tested on: calreticulin (CALR); experiment: CALR expression by Western blot; assay type: cell-based, human; settings: HCT116, 25 μM, 24 h
How it was run: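 HCT116 cells were treated at 25 μM for 24 h alongside the inhibitor comparator. Cells were lysed at 4 °C for 1 h in Tris pH 8.0/NaCl/NP-40/Triton X-100 buffer with protease inhibitor, and protein was quantified by BCA. 10 μg protein was run on 8% SDS-PAGE and transferred to PVDF. Blots were probed with rabbit anti-CALR and anti-β-actin, detected by chemiluminescence and quantified by densitometry. Triplicates.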

Chain of NTMT2 (Q5VVY1 whole entry): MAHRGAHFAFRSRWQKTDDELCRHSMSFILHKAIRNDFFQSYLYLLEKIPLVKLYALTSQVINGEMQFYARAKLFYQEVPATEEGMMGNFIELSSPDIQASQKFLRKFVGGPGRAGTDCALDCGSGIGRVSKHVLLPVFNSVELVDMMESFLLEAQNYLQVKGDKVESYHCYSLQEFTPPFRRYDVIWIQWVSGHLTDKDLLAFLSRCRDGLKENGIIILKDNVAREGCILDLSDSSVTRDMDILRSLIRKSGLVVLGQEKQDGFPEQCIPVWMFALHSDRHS

| SMILES | cytotoxicity (cell viability, WST-8) [4] | DC50 [5] | antiproliferative effect on ntmt1 KO cells [6] | cytotoxicity (cell viability, WST-8) [9] | DC50 [11] | fold less potent than degrader 1 (DC50) [11] | other results |
| --- | --- | --- | --- | --- | --- | --- | --- |
| NCCCC[C@H](NC(=O)[C@@H]1CCCN1C(=O)Cc1ccc(O)cc1)C(=O)N[C@@H](CCCN=C(N)N)C(N)=O [BM30] | – | – | – | – | – | – | selectivity toward NTMT1 and NTMT2 [1]: nonselective inhibitor |
| NCCCC[C@H](NC(=O)[C@@H]1CCCN1C(=O)Cc1cccc2ccccc12)C(=O)Nc1ccccc1C(N)=O [DC541, (S)-N-((S)-6-amino-1-((2-carbamoylphenyl)amino)-1-oxohexan-2-yl)-1-(2-(naphthalen-1-yl)acetyl)pyrrolidine-2-carboxamide] | – | – | – | – | – | – | IC50 [2]: ~30 µM; IC50 [3]: > 100 µM |
| Cc1ncsc1-c1ccc(CNC(=O)[C@@H]2C[C@@H](O)CN2C(=O)[C@H](C(C)C)N2Cc3ccccc3C2=O)c(OCCNC(=O)c2ccccc2NC(=O)[C@H](CCCCN)NC(=O)[C@@H]2CCCN2C(=O)Cc2cccc3ccccc23)c1 [degrader 1, (2S,4R)-N-(2-(2-(2-((S)-6-amino-2-((S)-1-(2-(naphthalen-1-yl)acetyl)pyrrolidine-2-carboxamido)hexanamido)benzamido)ethoxy)-4-(4-methylthiazol-5-yl)benzyl)-4-hydroxy-1-((S)-3-methyl-2-(1-oxoisoindolin-2-yl)butanoyl)pyrrolidine-2-carbox amide] | No significant cytotoxicity | 18.1 µM | neither compound displayed an antiproliferative effect | No significant cytotoxicity | 7.53 µM | – | onset of pronounced change of NTMT1 levels ([5]; HT29, 50 μM): not observed until 6 h; fluorescence of eGFP only (control plasmid) [7]: did not show obvious reduction of fluorescence; fluorescence of NTMT1-eGFP fusion protein [8]: most fluorescence signals were lost; degradation of NTMT2 ([10]; HCT116, various concentrations): cannot induce degradation of NTMT2; degradation of NTMT2 ([10]; HT29, various concentrations): cannot induce degradation of NTMT2; NTMT1 degradation after pre-treatment with proteasome inhibitor MG-132 ([11]; HCT116, 1 μM MG-132 for 2 h, then 50 μM compound 24 h): completely abolished; NTMT1 level (Western blot) ([11]; HCT116, 25 μM, 24 h): almost depleted; NTMT1 level within 24 h ([11]; HCT116, 50 μM, 24 h): almost completely depleted; CALR expression relative to inhibitor 4 (Western blot) [12]: ~ 1.4 fold |
| Cc1ncsc1-c1ccc(CNC(=O)[C@@H]2C[C@@H](O)CN2C(=O)[C@H](C(C)C)N2Cc3ccccc3C2=O)c(OCCOCCNC(=O)c2ccccc2NC(=O)[C@H](CCCCN)NC(=O)[C@@H]2CCCN2C(=O)Cc2cccc3ccccc23)c1 [degrader 2, (2S,4R)-N-(2-(2-(2-(2-((S)-6-amino-2-((S)-1-(2-(naphthalen-1-yl)acetyl)pyrrolidine-2-carboxamido)hexanamido)benzamido)ethoxy)ethoxy)-4-(4-methyl-thiazol-5-yl)benzyl)-4-hydroxy-1-((S)-3-methyl-2-(1-oxoisoindolin-2-yl)butanoyl)pyrrolidine-2-carboxamide] | – | 53.7 µM | – | – | 79.7 µM | ≥ 9 fold | – |
| Cc1ncsc1-c1ccc(CNC(=O)[C@@H]2C[C@@H](O)CN2C(=O)[C@H](C(C)C)N2Cc3ccccc3C2=O)c(OCCOCCOCCOCCNC(=O)c2ccccc2NC(=O)[C@H](CCCCN)NC(=O)[C@@H]2CCCN2C(=O)Cc2cccc3ccccc23)c1 [degrader 3, (2S,4R)-N-(2-((1-(2-((S)-6-amino-2-((S)-1-(2-(naphthalen-1-yl)acetyl)pyrrolidine-2-carboxamido)hexanamido)phenyl)-1-oxo-5,8,11-trioxa-2-azatridecan-13-yl)oxy)-4-(4-methylthiazol-5-yl)benzyl)-4-hydroxy-1-((S)-3-methyl-2-(1-oxoisoindolin-2-yl)butanoyl)pyrrolidine-2-carboxamide] | – | 53.7 µM | – | – | 66.4 µM | ≥ 9 fold | – |
| Cc1ncsc1-c1ccc(CNC(=O)[C@@H]2C[C@H](O)CN2C(=O)[C@H](C(C)C)N2Cc3ccccc3C2=O)c(OCCNC(=O)c2ccccc2NC(=O)[C@H](CCCCN)NC(=O)[C@@H]2CCCN2C(=O)Cc2cccc3ccccc23)c1 [inhibitor 4, (2S,4S)-N-(2-(2-(2-((S)-6-amino-2-((S)-1-(2-(naphthalen-1-yl)acetyl)pyrrolidine-2-carboxamido)hexanamido)benzamido)ethoxy)-4-(4-methylthiazol-5-yl)benzyl)-4-hydroxy-1-((S)-3-methyl-2-(1-oxoisoindolin-2-yl)butanoyl)-pyrrolidine-2-carboxamide] | No significant cytotoxicity | – | neither compound displayed an antiproliferative effect | No significant cytotoxicity | – | – | NTMT1 level relative to DMSO control ([5]; HT29, 50 μM, 24 h): unable to reduce NTMT1 levels; NTMT1 level relative to DMSO control ([11]; HCT116, 50 μM, 24 h): unable to reduce NTMT1 levels |
